From ChEMBL document CHEMBL1158495, “Quinolone carboxylic acids as a novel monoketo acid class of human immunodeficiency virus type 1 integrase inhibitors” (J Med Chem, 2009)

System: not listed separately
Assay: Selectivity index, ratio of CC50 for human MT4 cells to EC50 for HIV1 3B
Format: toxicity, cell-based
Conditions: not given
Procedure, shortened: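 For EC50, cells were infected with HIV-1 IIIb at multiplicity 0.01 before compound was added; for CC50, cells were uninfected. Viability was read by MTT reduction, with formazan dissolved in acidic isopropanol/4% Triton-X and absorbance at 595 nm.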

Row | Structure (SMILES) | selectivity ratio
1 | COc1cc2c(cc1Cc1cccc(Cl)c1F)c(=O)c(C(=O)O)cn2[C@H](CO)C(C)(C)C | > 4000

System: Human immunodeficiency virus 1
Assay: Antiviral activity against HIV1 infected in human PBMN cells assessed as inhibition of viral replication in presence of 50% human serum
Format: functional
Conditions: Human immunodeficiency virus 1, PBMN

Row | Structure (SMILES) | EC90
2 | COc1cc2c(cc1Cc1cccc(Cl)c1F)c(=O)c(C(=O)O)cn2[C@H](CO)C(C)C | 9.8 nM

Target: Human immunodeficiency virus type 1 integrase (Human immunodeficiency virus 1, UniProt Q7ZJM1)
Assay: Inhibition of HIV1 integrase strand transfer activity
Conditions: not given

Human immunodeficiency virus type 1 integrase, sequence (Q7ZJM1 whole entry): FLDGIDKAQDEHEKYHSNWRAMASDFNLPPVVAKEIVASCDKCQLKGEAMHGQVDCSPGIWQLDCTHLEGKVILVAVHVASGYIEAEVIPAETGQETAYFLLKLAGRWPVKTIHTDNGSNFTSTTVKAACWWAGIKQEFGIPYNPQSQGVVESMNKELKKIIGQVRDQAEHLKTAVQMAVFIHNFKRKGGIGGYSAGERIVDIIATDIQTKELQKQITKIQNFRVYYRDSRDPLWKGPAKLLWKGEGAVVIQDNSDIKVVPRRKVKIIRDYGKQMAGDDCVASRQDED

Row | Structure (SMILES) | IC50
3 | O=C(O)c1cn(CCO)c2ccc(Cc3cccc(Cl)c3Cl)c(F)c2c1=O | 84 nM
4 | O=C(O)c1cn([C@H](CO)C2CCCCC2)c2ccc(Cc3cccc(Cl)c3F)cc2c1=O | 5.6 nM
5 | Cc1cc2c(cc1Cc1cccc(Cl)c1Cl)c(=O)c(C(=O)O)cn2CCO | 41 nM
6 | NC(=O)c1c[nH]c2ccc(Cc3ccccc3)cc2c1=O | > 100000 nM
7 | Cc1ccccc1Cc1ccc2[nH]cc(C(=O)O)c(=O)c2c1 | 1080 nM
8 | O=C(O)c1cn(CCO)c2cc(C(F)(F)F)c(Cc3cccc(Cl)c3Cl)cc2c1=O | 674 nM
9 | O=C(O)c1cn(CCO)c2c(F)cc(Cc3cccc(Cl)c3Cl)cc2c1=O | 34 nM
10 | CC(C)n1cc(C(=O)O)c(=O)c2cc(Cc3cccc(Cl)c3Cl)ccc21 | 26 nM
11 | C[C@H](CO)n1cc(C(=O)O)c(=O)c2cc(Cc3cccc(Cl)c3F)ccc21 | 38.3 nM
12 | NC(=O)Cn1cc(C(=O)O)c(=O)c2cc(Cc3cccc(Cl)c3Cl)ccc21 | 35 nM
13 | O=C(O)CCn1cc(C(=O)O)c(=O)c2cc(Cc3cccc(Cl)c3Cl)ccc21 | 38 nM
14 | O=C(O)c1cn(CCO)c2cc(F)c(Cc3cccc(Cl)c3Cl)cc2c1=O | 25 nM
15 | CCOC(=O)c1cnc2ccc(Cc3ccccc3)cc2c1O | > 100000 nM
16 | Cn1cc(C(=O)O)c(=O)c2cc(Cc3ccccc3)ccc21 | 2300 nM
17 | O=C(O)c1c[nH]c2ccc(Cc3ccccc3C(F)(F)F)cc2c1=O | 720 nM
18 | O=C(O)c1cn([C@H](CO)c2ccccc2)c2ccc(Cc3cccc(Cl)c3F)cc2c1=O | 9.8 nM
19 | CCn1cc(C(=O)O)c(=O)c2cc(Cc3cccc(Cl)c3Cl)ccc21 | 31 nM
20 | O=C(O)c1cn(CCO)c2ccc(Cc3cccc(F)c3Cl)cc2c1=O | 44 nM
21 | O=C(O)c1c[nH]c2ccc(Cc3cccc(Cl)c3)cc2c1=O | 800 nM
22 | COc1cc2c(cc1Cc1cccc(Cl)c1Cl)c(=O)c(C(=O)O)cn2CCO | 12 nM
23 | CCC[C@@H](CO)n1cc(C(=O)O)c(=O)c2cc(Cc3cccc(Cl)c3F)c(OC)cc21 | 5.8 nM
24 | NCCn1cc(C(=O)O)c(=O)c2cc(Cc3cccc(Cl)c3Cl)ccc21 | 215 nM
25 | O=C(O)c1c[nH]c2ccc(Cc3ccc(Cl)cc3)cc2c1=O | > 100000 nM
26 | COc1cc2c(cc1Cc1cccc(Cl)c1F)c(=O)c(C(=O)O)cn2[C@H](CO)C(C)(C)C | 5.8 nM
27 | CCCCn1cc(C(=O)O)c(=O)c2cc(Cc3cccc(Cl)c3Cl)ccc21 | 65 nM

System: Human immunodeficiency virus 1
Assay: Antiviral activity against HIV1 3B infected in human MT4 cells assessed as inhibition of viral replication after 5 days by MTT assay
Format: functional, organism-based
Conditions: Human immunodeficiency virus 1, 3B, MT4, 120 h
Procedure, shortened: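 MT-4 human T lymphoid cells at 1 × 10^5 cells/mL in RPMI 1640 with 10% FBS, penicillin and streptomycin; infected with strain IIIb at multiplicity 0.01, compounds added, 37 °C for 5 days. Viability read by MTT (7.5 mg/mL solution), formazan dissolved in acidic isopropanol with 4% Triton-X, absorbance at 595 nm.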

Row | Structure (SMILES) | EC50
28 | O=C(O)c1cn(CCO)c2ccc(Cc3cccc(Cl)c3Cl)c(F)c2c1=O | 1680 nM
29 | O=C(O)c1cn([C@H](CO)C2CCCCC2)c2ccc(Cc3cccc(Cl)c3F)cc2c1=O | 7.3 nM
30 | Cc1cc2c(cc1Cc1cccc(Cl)c1Cl)c(=O)c(C(=O)O)cn2CCO | 180 nM
31 | NC(=O)c1c[nH]c2ccc(Cc3ccccc3)cc2c1=O | > 30000 nM
32 | Cc1ccccc1Cc1ccc2[nH]cc(C(=O)O)c(=O)c2c1 | > 6000 nM
33 | O=C(O)c1cn(CCO)c2cc(C(F)(F)F)c(Cc3cccc(Cl)c3Cl)cc2c1=O | > 6000 nM
34 | O=C(O)c1cn(CCO)c2c(F)cc(Cc3cccc(Cl)c3Cl)cc2c1=O | 530 nM
35 | CC(C)n1cc(C(=O)O)c(=O)c2cc(Cc3cccc(Cl)c3Cl)ccc21 | 330 nM
36 | C[C@H](CO)n1cc(C(=O)O)c(=O)c2cc(Cc3cccc(Cl)c3F)ccc21 | 116 nM
37 | NC(=O)Cn1cc(C(=O)O)c(=O)c2cc(Cc3cccc(Cl)c3Cl)ccc21 | 540 nM
38 | O=C(O)CCn1cc(C(=O)O)c(=O)c2cc(Cc3cccc(Cl)c3Cl)ccc21 | > 30000 nM
39 | O=C(O)c1cn(CCO)c2cc(F)c(Cc3cccc(Cl)c3Cl)cc2c1=O | 130 nM
40 | CCOC(=O)c1cnc2ccc(Cc3ccccc3)cc2c1O | > 30000 nM
41 | Cn1cc(C(=O)O)c(=O)c2cc(Cc3ccccc3)ccc21 | > 30000 nM
42 | O=C(O)c1c[nH]c2ccc(Cc3ccccc3C(F)(F)F)cc2c1=O | > 6000 nM
43 | O=C(O)c1cn([C@H](CO)c2ccccc2)c2ccc(Cc3cccc(Cl)c3F)cc2c1=O | 51.6 nM
44 | CCn1cc(C(=O)O)c(=O)c2cc(Cc3cccc(Cl)c3Cl)ccc21 | 290 nM
45 | COc1cc2c(cc1Cc1cccc(Cl)c1F)c(=O)c(C(=O)O)cn2[C@H](CO)C(C)C | 0.9 nM
46 | O=C(O)c1cn(CCO)c2ccc(Cc3cccc(F)c3Cl)cc2c1=O | 340 nM
47 | O=C(O)c1c[nH]c2ccc(Cc3cccc(Cl)c3)cc2c1=O | > 6000 nM
48 | COc1cc2c(cc1Cc1cccc(Cl)c1Cl)c(=O)c(C(=O)O)cn2CCO | 60 nM
49 | CCC[C@@H](CO)n1cc(C(=O)O)c(=O)c2cc(Cc3cccc(Cl)c3F)c(OC)cc21 | 1.3 nM
50 | NCCn1cc(C(=O)O)c(=O)c2cc(Cc3cccc(Cl)c3Cl)ccc21 | 570 nM
51 | O=C(O)c1c[nH]c2ccc(Cc3ccc(Cl)cc3)cc2c1=O | > 6000 nM
52 | COc1cc2c(cc1Cc1cccc(Cl)c1F)c(=O)c(C(=O)O)cn2[C@H](CO)C(C)(C)C | 0.6 nM
53 | CCCCn1cc(C(=O)O)c(=O)c2cc(Cc3cccc(Cl)c3Cl)ccc21 | 2340 nM

System: not listed separately
Assay: Cytotoxicity against human MT4 cells after 5 days by MTT assay
Format: cell-based
Conditions: not given
Procedure, shortened: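 Uninfected MT-4 cells at 1 × 10^5 cells/mL in RPMI 1640 with 10% FBS, penicillin and streptomycin, exposed to compounds at 37 °C for 5 days. Viability by MTT (7.5 mg/mL solution); formazan taken up in acidic isopropanol containing 4% Triton-X, read at 595 nm.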

Row | Structure (SMILES) | CC50 at 120 h
54 | O=C(O)c1cn(CCO)c2ccc(Cc3cccc(Cl)c3Cl)c(F)c2c1=O | 14300 nM
55 | O=C(O)c1cn([C@H](CO)C2CCCCC2)c2ccc(Cc3cccc(Cl)c3F)cc2c1=O | 7700 nM
56 | Cc1cc2c(cc1Cc1cccc(Cl)c1Cl)c(=O)c(C(=O)O)cn2CCO | > 30000 nM
57 | NC(=O)c1c[nH]c2ccc(Cc3ccccc3)cc2c1=O | > 30000 nM
58 | Cc1ccccc1Cc1ccc2[nH]cc(C(=O)O)c(=O)c2c1 | 18500 nM
59 | O=C(O)c1cn(CCO)c2cc(C(F)(F)F)c(Cc3cccc(Cl)c3Cl)cc2c1=O | 10000 nM
60 | O=C(O)c1cn(CCO)c2c(F)cc(Cc3cccc(Cl)c3Cl)cc2c1=O | > 30000 nM
61 | CC(C)n1cc(C(=O)O)c(=O)c2cc(Cc3cccc(Cl)c3Cl)ccc21 | > 6000 nM
62 | C[C@H](CO)n1cc(C(=O)O)c(=O)c2cc(Cc3cccc(Cl)c3F)ccc21 | 14400 nM
63 | NC(=O)Cn1cc(C(=O)O)c(=O)c2cc(Cc3cccc(Cl)c3Cl)ccc21 | 22600 nM
64 | O=C(O)CCn1cc(C(=O)O)c(=O)c2cc(Cc3cccc(Cl)c3Cl)ccc21 | > 30000 nM
65 | O=C(O)c1cn(CCO)c2cc(F)c(Cc3cccc(Cl)c3Cl)cc2c1=O | 9800 nM
66 | CCOC(=O)c1cnc2ccc(Cc3ccccc3)cc2c1O | > 30000 nM
67 | Cn1cc(C(=O)O)c(=O)c2cc(Cc3ccccc3)ccc21 | > 30000 nM
68 | O=C(O)c1c[nH]c2ccc(Cc3ccccc3C(F)(F)F)cc2c1=O | 14800 nM
69 | O=C(O)c1cn([C@H](CO)c2ccccc2)c2ccc(Cc3cccc(Cl)c3F)cc2c1=O | 8700 nM
70 | CCn1cc(C(=O)O)c(=O)c2cc(Cc3cccc(Cl)c3Cl)ccc21 | 16200 nM
71 | COc1cc2c(cc1Cc1cccc(Cl)c1F)c(=O)c(C(=O)O)cn2[C@H](CO)C(C)C | 4000 nM
72 | O=C(O)c1cn(CCO)c2ccc(Cc3cccc(F)c3Cl)cc2c1=O | > 6000 nM
73 | O=C(O)c1c[nH]c2ccc(Cc3cccc(Cl)c3)cc2c1=O | > 6000 nM
74 | COc1cc2c(cc1Cc1cccc(Cl)c1Cl)c(=O)c(C(=O)O)cn2CCO | 4200 nM
75 | CCC[C@@H](CO)n1cc(C(=O)O)c(=O)c2cc(Cc3cccc(Cl)c3F)c(OC)cc21 | 3100 nM
76 | NCCn1cc(C(=O)O)c(=O)c2cc(Cc3cccc(Cl)c3Cl)ccc21 | 5300 nM
77 | O=C(O)c1c[nH]c2ccc(Cc3ccc(Cl)cc3)cc2c1=O | > 6000 nM
78 | COc1cc2c(cc1Cc1cccc(Cl)c1F)c(=O)c(C(=O)O)cn2[C@H](CO)C(C)(C)C | 3400 nM
79 | CCCCn1cc(C(=O)O)c(=O)c2cc(Cc3cccc(Cl)c3Cl)ccc21 | 15000 nM
